Results reported in ChEMBL document CHEMBL1124387, “Cardiotonic agents. 9. Synthesis and biological evaluation of a series of (E)-4,5-dihydro-6-[2-[4-(1H-imidazol-1-yl)phenyl]ethenyl]-3 (2H)-pyridazinones: a novel class of compounds with positive inotropic, antithrombotic, and vasodilatory activities for the treatment of congestive heart failure” (J Med Chem, 1989).
Values joined by “and” are separate entries in the source; they are usually repeats but may differ in a detail not shown here. Identical values can stand only once.

Columns and labels:
[1] = system: Canis familiaris; experiment: (§1) Decrease in thrombus weight in anesthetized dog coronary artery; format: functional, Canis lupus familiaris
How it was run: (§2)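 Pentobarbital-anesthetized (32 mg/kg iv), ventilated dogs, allowed 30 min to stabilize. Continuous infusion of compound (1.0, 3.0 or 10.0 μg/kg/min) or saline began 15 min before 50 μA current was applied to an intraluminal electrode in the circumflex coronary artery. After 60 min of stimulation the animals were euthanized and the thrombus dissected and weighed. One treatment per animal.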

[2] = system: Canis familiaris; experiment: Hemodynamic activity in anesthetized dog as percent change in left ventricular myocardial activity from baseline (2271 mmHg/s) at 0.01 mg/kg administered intravenously; format: functional, Canis lupus familiaris, Heart left ventricle; conditions: route intravenous
How it was run: (§3)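 Acutely instrumented anesthetized dogs (n = 6), 30-min control period. Compound in 0.9% saline, or dilute HCl diluted with saline, at 0.1 mL/kg iv over 1 min. At least four ascending half-log doses, 10 min apart, one compound per animal. Recorded: LV dP/dtmax, heart rate, aortic pressure and forelimb resistance. Values are maximum response from control average ± SEM.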

[3] = system: Canis familiaris; experiment: Cardiovascular activity in presence of beta-adrenoceptor blockade in dogs as percent change in blood pressure from base line (109/88 mmHg) at 0.01 mg/kg dose given 15 min after nadolol; -10/-13; format: functional, Canis lupus familiaris
[4] = system: Canis familiaris; experiment: Hemodynamic activity in anesthetized dog as percent change in blood pressure from baseline (123 mmHg) at 0.03 mg/kg administered intravenously; format: functional, Canis lupus familiaris; conditions: route intravenous; how it was run: as §3
[5] = molecular target: Phosphodiesterase 3 (Homo sapiens, UniProt Q14432+Q13370); experiment: Inhibition of phosphodiesterase 3 from human platelets at 1*10e-7-1*10e-4 M
How it was run: (§4)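 Fraction III cAMP-PDE from guinea pig heart or human platelets. Substrate [3H]cyclic AMP 1.0 μM at 30°C, with hydrolysis held to ≤10-20% and kept linear over 30 min. Compounds in DMSO, 2.5% final.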

[6] = system: Canis familiaris; experiment: Weight of thrombus after 60 min of 3 ug/kg/min; format: functional, Canis lupus familiaris
How it was run: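 Anesthetized adult dogs were given sodium pentobarbital (32 mg/kg iv), intubated and artificially respired, then allowed 30 min to stabilize after surgery. Circumflex coronary thrombosis was induced by delivering 50 μA through an intraluminal silver-coated copper electrode, which denuded the endothelium. Continuous drug or saline infusion began 15 min before current onset and ran throughout, with one treatment per animal. After 60 min of stimulation the thrombus was dissected and weighed.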

[7] = system: Canis familiaris; experiment: Hemodynamic activity in anesthetized dog as percent change in left ventricular myocardial activity from baseline (2271 mmHg/s) at 0.003 mg/kg administered intravenously; format: functional, Canis lupus familiaris, Heart left ventricle; conditions: route intravenous; how it was run: as §3
[8] = organism: Canis familiaris; experiment: Ratio of positive inotropic activity to peripheral Vasodilator activity in dogs; format: functional, Canis lupus familiaris
How it was run: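 Inotropic ED20 is the iv bolus dose giving a 20% rise in dP/dtmax in anesthetized dogs. Vasodilator ED20 is the bolus dose into the brachial cannula of a constant-flow perfused forelimb (pentobarbital 30 mg/kg iv then 3.0 mg/kg/h, heparinized) giving a 20% fall in perfusion pressure. Each ED20 was taken from its dose-response curve; the ratio is PI/PV.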

[9] = system: Canis familiaris; experiment: Hemodynamic activity in anesthetized dog as percent change in blood pressure from baseline (123 mmHg) at 0.001 mg/kg administered intravenously; format: functional, Canis lupus familiaris; conditions: route intravenous; how it was run: as §3
[10] = system: Canis familiaris; experiment: Weight of thrombus after 60 min of 1 ug/kg/min; format: functional, Canis lupus familiaris; how it was run: as §2
[11] = organism: Canis familiaris; experiment: 50% increase in myocardial contractility (dP/dT max) in dogs; format: functional, Canis lupus familiaris, Myocardium; how it was run: as §3
[12] = system: Canis familiaris; experiment: (§5) Percentage increase in left ventricular contractility in anesthetized dog; format: functional, Canis lupus familiaris, Heart left ventricle
[13] = Partition coefficient (logP); format: physicochemical; conditions: octanol/water
[14] = organism: Homo sapiens; experiment: In vitro inhibition of ADP stimulated platelet aggregation in human whole blood; format: functional
How it was run: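 Human whole blood from aspirin/NSAID-free fasted donors, read by impedance aggregometry 5 min after adding ADP or collagen. Aggregation expressed as % of control (2-6 replicates), plotted against log drug concentration; IC50 obtained by extrapolation.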

[15] = system: Canis familiaris; experiment: Cardiovascular activity in presence of beta-adrenoceptor blockade in dogs as percent change in heart rate from base line (121 bpm) at 0.01 mg/kg; format: functional, Canis lupus familiaris
[16] = organism: Homo sapiens; experiment: In vitro inhibition of collagen stimulated platelet aggregation in human thrombocyte enriched plasma; format: functional
How it was run: (§6)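 Human platelet-rich plasma from aspirin/NSAID-free donors, adjusted to 250 000 platelets/μL with platelet-poor plasma. Drug in DMSO/saline (1% DMSO final) was added before ADP or collagen, with doses set by titration. Read-out was aggregation extent (ADP, curve height) or rate (collagen, major slope) as % of saline control.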

[17] = system: Canis familiaris; experiment: Cardiovascular activity in presence of beta-adrenoceptor blockade in dogs as percent change in blood pressure from base line (116/94 mmHg) at 0.01 mg/kg dose before nadolol administration; -9/-11
[18] = system: Canis familiaris; experiment: Hemodynamic activity in anesthetized dog as percent change in heart rate from baseline (152 bpm) at 0.3 mg/kg administered intravenously; format: functional, Canis lupus familiaris; conditions: route intravenous; how it was run: as §3
[19] = system: Canis familiaris; experiment: Hemodynamic activity in anesthetized dog as percent change in fore limb resistance from baseline (2.77 mmHg/mL/min) at 0.01 mg/kg administered intravenously; format: functional, Canis lupus familiaris; conditions: route intravenous; how it was run: as §3
[20] = Inhibition of phosphodiesterase 3 from guinea pig cardiac tissue at 1*10e-7-1*10e-4 M; parameters: species or system Cavia porcellus; how it was run: as §4
[21] = system: Canis familiaris; experiment: Hemodynamic activity in anesthetized dog as percent change in blood pressure from baseline (123 mmHg) at 0.3 mg/kg administered intravenously; format: functional, Canis lupus familiaris; conditions: route intravenous; how it was run: as §3
[22] = system: Canis familiaris; experiment: Hemodynamic activity in anesthetized dog as percent change in heart rate from baseline (152 bpm) at 0.1 mg/kg administered intravenously; format: functional, Canis lupus familiaris; conditions: route intravenous; how it was run: as §3
[23] = system: Canis familiaris; experiment: Hemodynamic activity in anesthetized dog as percent change in left ventricular myocardial activity from baseline (2271 mmHg/s) at 0.03 mg/kg administered intravenously; format: functional, Canis lupus familiaris, Heart left ventricle; conditions: route intravenous; how it was run: as §3
[24] = organism: Homo sapiens; experiment: In vitro inhibition of ADP stimulated platelet aggregation in human thrombocyte enriched plasma; format: functional; how it was run: as §6
[25] = system: Canis familiaris; experiment: Hemodynamic activity in anesthetized dog as percent change in fore limb resistance from baseline (2.77 mmHg/mL/min) at 0.03 mg/kg administered intravenously; format: functional, Canis lupus familiaris; conditions: route intravenous; how it was run: as §3
[26] = system: Canis familiaris; experiment: as §1; format: functional, Canis lupus familiaris; how it was run: as §2; remark: listed apart in the source
[27] = system: Canis familiaris; experiment: Cardiovascular activity in presence of beta-adrenoceptor blockade in dogs as percent change in left ventricular myocardial contractility from base line (2327 mmHg/s) at 0.01 mg/kg dose before nadolol administration
[28] = system: Canis familiaris; experiment: Hemodynamic activity in anesthetized dog as percent change in fore limb resistance from baseline (2.77 mmHg/mL/min) at 0.003 mg/kg administered intravenously; format: functional, Canis lupus familiaris; conditions: route intravenous; how it was run: as §3
[29] = system: Canis familiaris; experiment: Hemodynamic activity in anesthetized dog as percent change in blood pressure from baseline (123 mmHg) at 0.003 mg/kg administered intravenously; format: functional, Canis lupus familiaris; conditions: route intravenous; how it was run: as §3
[30] = system: Canis familiaris; experiment: Hemodynamic activity in anesthetized dog as percent change in left ventricular myocardial activity from baseline (2271 mmHg/s) at 0.001 mg/kg administered intravenously; format: functional, Canis lupus familiaris, Heart left ventricle; conditions: route intravenous; how it was run: as §3
[31] = system: Canis familiaris; experiment: as §5; format: functional, Canis lupus familiaris, Heart left ventricle; remark: listed apart in the source
[32] = system: Canis familiaris; experiment: Hemodynamic activity in anesthetized dog as percent change in fore limb resistance from baseline (2.77 mmHg/mL/min) at 0.1 mg/kg administered intravenously; format: functional, Canis lupus familiaris; conditions: route intravenous; how it was run: as §3
[33] = system: Canis familiaris; experiment: Hemodynamic activity in anesthetized dog as percent change in heart rate from baseline (152 bpm) at 0.01 mg/kg administered intravenously; format: functional, Canis lupus familiaris; conditions: route intravenous; how it was run: as §3
[34] = system: Canis familiaris; experiment: Hemodynamic activity in anesthetized dog as percent change in heart rate from baseline (152 bpm) at 0.03 mg/kg administered intravenously; format: functional, Canis lupus familiaris; conditions: route intravenous; how it was run: as §3

CC1CC(=O)NN=C1/C=C/c1ccc(-n2ccnc2)cc1.Cl (centres undefined)
Inhibition [1]: 40% | Change [2]: 65% | Change [3]: -10% | Change [4]: -24% | IC50 [5]: 77 nM | Thrombus weight [6]: 6.3 mg | Change [7]: 19% | Ratio [8]: 1.29 | Change [9]: -2% | Thrombus weight [10]: 10.7 mg | Dose [11]: 8 µg/kg | Increase [12]: 77% and 103% | logP [13]: 1.71 | IC50 [14]: 90 nM | Change [15]: 6% | IC50 [16]: 30 nM | Change [17]: -9% | Change [18]: 33% | Change [19]: -36% | IC50 [20]: 250 nM | Change [21]: -40% | Change [22]: 28% | Change [23]: 117% | IC50 [24]: 300 nM | Change [25]: -49% | Inhibition [26]: 65% and 44% | Change [27]: 56% | Change [28]: -15% | Change [29]: -5% | Change [30]: 2% | Increase [31]: 19% | Change [32]: -58% | Change [33]: 12% | Change [34]: 23%
